Measurements from ChEMBL document CHEMBL5724801, “EUbOPEN Chemogenomics Library - Multiplex” (2024).
Values joined by “and” are separate entries in the source; they are usually repeats but may differ in a detail not shown here. Equal entries are not always repeated.

Legend:
Fibroblast = assay: Multiplex assay against human fibroblast; assay type: toxicity, cell-based
Outline: (§1)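 At seeding, live cells were stained with Hoechst33342, BioTracker Green Microtubule Cytoskeleton Dye, MitoTracker Red and Annexin V Alexa Fluor 680. After compound addition they were imaged on a CQ1 microscope at 37°C and 5% CO2, and CellPathfinder machine-learning gating sorted them into Hoechst high-intensity objects or normal cells, with normal cells further split into healthy, pyknosed or fragmented nuclei and pyknosed cells into mitotic or apoptotic. Tubulin, mitochondrial-mass and membrane-permeability phenotypes are given as per cents of cells with healthy nuclei.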

HEK-293T = assay: Multiplex assay against HEK293T; assay type: toxicity, cell-based; settings: human; outline: as §1
[1] = 12 h, 1 µM, compound concentration 1 uM
[2] = 12 h, 10 µM, compound concentration 10 uM
[3] = 24 h, 1 µM, compound concentration 1 uM
[4] = 24 h, 10 µM, compound concentration 10 uM
[5] = 48 h, 1 µM, compound concentration 1 uM
[6] = 48 h, 10 µM, compound concentration 10 uM

Question: Which results are given for `CC(C)Oc1ccc(F)c(-c2cnc(N)c(C(=O)Nc3cnccc3N3CCC[C@@H](C(=O)O)C3)n2)c1`?
Answer: Population Apoptotic (%) (Fibroblast; [1]): 23.53% and 20.59%; Population Fragmented Nuclei (%) (Fibroblast; [1]): 23.08% and 16.74%; Population Healthy Nuclei (%) (Fibroblast; [1]): 53.85% and 68.67%; Population Hoechst High Intensity Objects (%) (Fibroblast; [1]): 0%; Population Membrane Permeable-Phenotype (%) (Fibroblast; [1]): 1.68% and 3.12%; Population Mitochondria Different-Phenotype (%) (Fibroblast; [1]): 7.56% and 5.62%; Population Mitotic Cells (%) (Fibroblast; [1]): 76.47% and 79.41%; Population Normal (%) (Fibroblast; [1]): 100%; Population Pyknosed Nuclei (%) (Fibroblast; [1]): 23.08% and 14.59%; Population Tubulin-Different-Phenotype (%) (Fibroblast; [1]): 15.97% and 18.12%; Total Cell Count (Fibroblast; [1]): 221 and 233; Population Apoptotic (%) (Fibroblast; [2]): 16.67% and 33.33%; Population Fragmented Nuclei (%) (Fibroblast; [2]): 29.81% and 29.75%; Population Healthy Nuclei (%) (Fibroblast; [2]): 60.87% and 65.82%; Population Hoechst High Intensity Objects (%) (Fibroblast; [2]): 0%; Population Membrane Permeable-Phenotype (%) (Fibroblast; [2]): 16.33% and 15.38%; Population Mitochondria Different-Phenotype (%) (Fibroblast; [2]): 5.61% and 3.53%; Population Mitotic Cells (%) (Fibroblast; [2]): 83.33% and 66.67%; Population Normal (%) (Fibroblast; [2]): 100%; Population Pyknosed Nuclei (%) (Fibroblast; [2]): 9.32% and 4.43%; Population Tubulin-Different-Phenotype (%) (Fibroblast; [2]): 45.92% and 79.17%; Total Cell Count (Fibroblast; [2]): 322 and 474; Population Fragmented Nuclei (%) (Fibroblast; [3]): 24.16% and 21.57%; Population Healthy Nuclei (%) (Fibroblast; [3]): 52.79% and 67.45%; Population Hoechst High Intensity Objects (%) (Fibroblast; [3]): 0%; Population Membrane Permeable-Phenotype (%) (Fibroblast; [3]): 4.23% and 3.49%; Population Mitochondria Different-Phenotype (%) (Fibroblast; [3]): 2.11% and 4.65%; Population Mitotic Cells (%) (Fibroblast; [3]): 93.55% and 71.43%; Population Normal (%) (Fibroblast; [3]): 100%; Population Pyknosed Nuclei (%) (Fibroblast; [3]): 23.05% and 10.98%; Population Tubulin-Different-Phenotype (%) (Fibroblast; [3]): 14.79% and 23.26%; Total Cell Count (Fibroblast; [3]): 269 and 255; Population Apoptotic (%) (Fibroblast; [4]): 11.11% and 17.65%; Population Fragmented Nuclei (%) (Fibroblast; [4]): 39.53% and 37.88%; Population Healthy Nuclei (%) (Fibroblast; [4]): 53.49% and 59.43%; Population Hoechst High Intensity Objects (%) (Fibroblast; [4]): 0%; Population Membrane Permeable-Phenotype (%) (Fibroblast; [4]): 13.04% and 18.13%; Population Mitochondria Different-Phenotype (%) (Fibroblast; [4]): 11.11% and 4.27%; Population Mitotic Cells (%) (Fibroblast; [4]): 88.89% and 82.35%; Population Normal (%) (Fibroblast; [4]): 100%; Population Pyknosed Nuclei (%) (Fibroblast; [4]): 6.98% and 2.69%; Population Tubulin-Different-Phenotype (%) (Fibroblast; [4]): 58.94% and 76%; Total Cell Count (Fibroblast; [4]): 387 and 631; Population Apoptotic (%) (Fibroblast; [5]): 11.96% and 8.33%; Population Fragmented Nuclei (%) (Fibroblast; [5]): 17.32% and 18.8%; Population Healthy Nuclei (%) (Fibroblast; [5]): 61.43% and 70.94%; Population Hoechst High Intensity Objects (%) (Fibroblast; [5]): 0%; Population Membrane Permeable-Phenotype (%) (Fibroblast; [5]): 1.88% and 3.61%; Population Mitochondria Different-Phenotype (%) (Fibroblast; [5]): 6.39% and 2.41%; Population Mitotic Cells (%) (Fibroblast; [5]): 88.04% and 91.67%; Population Normal (%) (Fibroblast; [5]): 100%; Population Pyknosed Nuclei (%) (Fibroblast; [5]): 21.25% and 10.26%; Population Tubulin-Different-Phenotype (%) (Fibroblast; [5]): 24.06% and 42.97%; Total Cell Count (Fibroblast; [5]): 433 and 351; Population Apoptotic (%) (Fibroblast; [6]): 25% and 75%; Population Fragmented Nuclei (%) (Fibroblast; [6]): 43.91% and 38.05%; Population Healthy Nuclei (%) (Fibroblast; [6]): 54.09% and 60.35%; Population Hoechst High Intensity Objects (%) (Fibroblast; [6]): 0%; Population Membrane Permeable-Phenotype (%) (Fibroblast; [6]): 15.74% and 24.56%; Population Mitochondria Different-Phenotype (%) (Fibroblast; [6]): 9.88% and 3.1%; Population Mitotic Cells (%) (Fibroblast; [6]): 75% and 25%; Population Normal (%) (Fibroblast; [6]): 100%; Population Pyknosed Nuclei (%) (Fibroblast; [6]): 2% and 1.6%; Population Tubulin-Different-Phenotype (%) (Fibroblast; [6]): 61.73% and 91.37%; Total Cell Count (Fibroblast; [6]): 599 and 749; Population Apoptotic (%) (HEK-293T; [1]): 7.53% and 11.02%; Population Fragmented Nuclei (%) (HEK-293T; [1]): 1.12% and 6.54%; Population Hoechst High Intensity Objects (%) (HEK-293T; [1]): 0.28% and 0%; Population Membrane Permeable-Phenotype (%) (HEK-293T; [1]): 0% and 4%; Population Mitochondria Different-Phenotype (%) (HEK-293T; [1]): 34.13% and 12%; Population Mitotic Cells (%) (HEK-293T; [1]): 92.47% and 88.98%; Population Normal (%) (HEK-293T; [1]): 99.72% and 100%; Population Pyknosed Nuclei (%) (HEK-293T; [1]): 40.78% and 77.12%; Total Cell Count (HEK-293T; [1]): 359 and 153; Population Apoptotic (%) (HEK-293T; [2]): 24.14% and 33.33%; Population Fragmented Nuclei (%) (HEK-293T; [2]): 7.04% and 7.45%; Population Hoechst High Intensity Objects (%) (HEK-293T; [2]): 1.97% and 0%; Population Membrane Permeable-Phenotype (%) (HEK-293T; [2]): 4.08% and 0%; Population Mitochondria Different-Phenotype (%) (HEK-293T; [2]): 31.63% and 17.39%; Population Mitotic Cells (%) (HEK-293T; [2]): 75.86% and 66.67%; Population Normal (%) (HEK-293T; [2]): 98.03% and 100%; Population Pyknosed Nuclei (%) (HEK-293T; [2]): 43.72% and 78.26%; Population Tubulin-Different-Phenotype (%) (HEK-293T; [2]): 70.41% and 47.83%; Total Cell Count (HEK-293T; [2]): 203 and 161; Population Apoptotic (%) (HEK-293T; [3]): 17% and 27.27%; Population Fragmented Nuclei (%) (HEK-293T; [3]): 0.79% and 9.15%; Population Hoechst High Intensity Objects (%) (HEK-293T; [3]): 0%; Population Membrane Permeable-Phenotype (%) (HEK-293T; [3]): 1.73% and 0%; Population Mitochondria Different-Phenotype (%) (HEK-293T; [3]): 12.59% and 10%; Population Mitotic Cells (%) (HEK-293T; [3]): 83% and 72.73%; Population Normal (%) (HEK-293T; [3]): 100%; Population Tubulin-Different-Phenotype (%) (HEK-293T; [3]): 24.69% and 10%
